LMPTP block: LMPTP (human) inhibition; recombinant LMPTP-A, OMFP fluorogenic substrate, fluorescence intensity; inhibition, % at 20 µM; hit rate 0.22% among 360,000; AID 651560;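 active = compounds that cut the enzyme signal by at least half of the control window in the single-dose screen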;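 note: plate controls were DMSO wells with enzyme plus substrate for no effect and substrate without enzyme for full effect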
Target sequence (P24666 whole entry, looked up): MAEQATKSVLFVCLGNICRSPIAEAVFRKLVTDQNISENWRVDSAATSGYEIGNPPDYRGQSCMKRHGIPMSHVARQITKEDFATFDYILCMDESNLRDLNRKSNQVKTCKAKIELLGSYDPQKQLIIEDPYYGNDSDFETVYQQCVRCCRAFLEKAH
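Assay system: LMPTP-A phosphatase enzyme | Input: 0.625 nM enzyme | Also added: Fluorogenic phosphatase substrate OMFP at 400 µM final | Compound dosing: One test concentration per compound, 20 µM, with 3% DMSO overall | Schedule: 50 min enzyme reaction at room temperature, protected from light | Signal: Fluorescence intensity | Benchmarks: no-enzyme and uninhibited controls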
NadD inh: NadD (S. aureus) enzyme inhibition. purified NadD enzyme, colorimetric absorbance read-out. inhibition, % at 20 µM. hit rate 0.78% among 360,000; in the data active = inhibition above about 26%
DNMT1 block: inhibitors of human DNMT1; DNMT1 molecular beacon, Hinp1I cleavage, fluorescence; hit rate 0.83% among 360,000; P26358; AID 588458; inhibition (reported as % activation of signal), % at 10 µM; in the data active = inhibition above about 50%
SUMO1 PPI mod: alters human SUMO1 binding to SIM partners; SUMO1 binding to a labelled peptide, TR-FRET, 1 h; inhibition, % at 20 µM; hit rate 0.33% among 360,000; AID 602429; in the data active = inhibition above about 37%
Target sequence (P63165 whole entry, looked up): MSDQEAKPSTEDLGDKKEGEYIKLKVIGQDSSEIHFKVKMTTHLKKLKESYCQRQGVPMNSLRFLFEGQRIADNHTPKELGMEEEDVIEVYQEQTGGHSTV
Scp1 inh: blocks human Scp-1 phosphatase activity; Q9GZU7; AID 493091; inhibition, % at 20 µM; hit rate 0.88% among 340,000; Recombinant Scp1, phosphopeptide, malachite green phosphate absorbance;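 active = inhibition above about 50% at 20 µM, limit read from the data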;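 note: plate controls were DMSO wells with enzyme for no effect and wells lacking enzyme for full effect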
Target sequence (Q9GZU7 76-261 limits assumed): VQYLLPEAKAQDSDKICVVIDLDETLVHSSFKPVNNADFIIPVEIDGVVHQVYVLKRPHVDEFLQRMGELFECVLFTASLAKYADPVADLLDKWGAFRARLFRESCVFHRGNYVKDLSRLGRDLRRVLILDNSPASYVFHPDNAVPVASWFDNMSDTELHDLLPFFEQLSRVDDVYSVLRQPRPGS
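System: SCP-1 catalytic domain; Reagent: Phospho 17-mer peptide substrate; Doses: one concentration, 20 µM, with 1.0% DMSO; Incubation: 45 min room-temperature reaction, 5 min colour, 30 min stabiliser; Signal: Phosphate-binding colour reagent, absorbance read at 630 nm.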
STEP inh: inhibitors of human striatal-enriched phosphatase STEP; P54829; recombinant STEP, OMFP fluorogenic substrate, fluorescence; inhibition, % at 20 µM; hit rate 0.25% among 360,000; AID 588621;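 active = inhibition at 20 µM, scaled per plate between control wells, above about 37%, limit read from the data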;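 note: 0% = DMSO with enzyme and substrate and 100% = substrate only without enzyme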
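Material: STEP (striatal-enriched tyrosine phosphatase) enzyme, cell-free; Compound dosing: 20 µM single dose in 1% DMSO; Technique: fluorescence read at 480 nm ex / 540 nm em; Times: reaction 20 min, ambient temperature; Medium: 50 mM Bis-Tris pH 6.0 with 2.5 mM DTT and 0.005% Tween 20; Also added: OMFP at 25 µM.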
Scp-1 conf: Scp-1 (human) inhibition, single-dose confirmed | shares compounds with Scp1 inh | recombinant SCP-1 catalytic domain, phosphate release, malachite green absorbance | inhibition, % at 20 µM | hit rate 61% among 2,500 | AID 540281;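 note: plate controls were DMSO with enzyme for no effect and buffer wells lacking enzyme for full effect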
MG interference: interferes with malachite green readout, flagging false Scp-1 hits. shares compounds with Scp1 inh. Colorimetric interference counterscreen, malachite green absorbance 630 nm. apparent inhibition (interference), % at 20 µM. 2,500 tested, under 10 active;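 note: compounds added after enzyme reaction finished so only phosphate colour detection is probed; plate controls were DMSO wells with completed Scp-1 reaction for no effect and substrate wells lacking enzyme for full effect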
Scp-1 Tm shift: Scp-1 (human) binding by thermal shift; shares compounds with Scp1 inh; Recombinant SCP1, Sypro Orange thermal shift Tm; thermal shift relative to vanadate control, % at 40 µM; hit rate 25% among 1,500; AID 540329;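 active = substances whose mean melting-temperature shift, as a percentage of the reference inhibitor's shift, reaches about 5.3%, limit read from the data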;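 note: 0% = Tm of DMSO wells and 100% = Tm with sodium orthovanadate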
Active calls of the source: *; x = no result shown. Compounds with a hit are over-represented: about 2.4% of the library has one in this group of screens.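 Rule for the calls, unless noted: active = inhibition of at least 30% at 20 µM; inactive = the rest.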

SMILES	LMPTP block	NadD inh	DNMT1 block	SUMO1 PPI mod	Scp1 inh	STEP inh	Scp-1 conf	MG interference	others
N#Cc1ccc(OCC(=O)Nc2cccc(S(=O)(=O)NC3=NCCCCC3)c2)cc1	1	1	7	6	97*	0	50*	-14	Scp-1 Tm shift=-5
O=C(N/N=C/c1cc2ccccc2nc1Cl)/C(=C/c1cccs1)NC(=O)c1ccccc1	-2	18	-8	9	99*	14	35*	-8	Scp-1 Tm shift=3
Cc1cc(C=O)c(C)n1-c1cccc(C(=O)O)c1	-1	0	41	0	53*	4	52*	-13	Scp-1 Tm shift=-4
Cc1ccccc1CN1CCN(S(=O)(=O)c2ccc(F)cc2)CC1	-1	-5	2	-1	0	0	x	x
CC(=O)c1ccc(NC(=O)CSc2ccsc2[N+](=O)[O-])cc1	12	-1	27	-1	72*	2	64*	-13	Scp-1 Tm shift=7.1*
C[C@H]1CN([C@@H](C)CO)C(=O)Cc2cc(NS(=O)(=O)c3cn(C)cn3)ccc2O[C@@H]1CN(C)C(=O)Nc1ccc(F)cc1	-2	0	5	2	73*	8	37*	-16	Scp-1 Tm shift=-14
Cc1c(C(=O)c2cccc(F)c2)c2ccccn2c1CCC#N	0	-7	2	-11	-12	0	x	x
O=S(=O)(NCCCN1CCOCC1)c1ccc(Cl)cc1	-4	3	1	3	-4	-3	x	x
CSc1nc2nccc(-c3ccc(Cl)cc3)n2n1	25	0	10	1	84*	5	71*	-14	Scp-1 Tm shift=-22
CCCS(=O)(=O)c1c(S(=O)(=O)CCC)c2ccc(C(N)=O)cn2c1C(=O)c1ccccc1	0	-5	3	0	-8	0	x	x
CCn1c(CN2CCN(c3ccc(OC)cc3)CC2)nc2cc(S(=O)(=O)N(C)C)ccc21	2	2	-1	7	-7	1	x	x
CCOC(=O)CSc1nc(C)cc(C)c1C(N)=O	0	0	-1	0	-3	2	x	x
CCCCOc1ccc(CNC(=O)NS(=O)(=O)c2ccc(OCC(C)C)cc2)cc1	-1	11	2	2	52*	0	39*	-11	Scp-1 Tm shift=-15
COc1cc(/C=N/NC(=O)c2cccc([N+](=O)[O-])c2)ccc1O	-1	-3	0	-15	89*	-5	-14	-13
S=c1[nH]nc(COc2ccccc2)n1-c1ccc(Cl)cc1	0	-2	4	4	51*	-4	3	-10
Clc1nc(Cl)nc(-c2cn(-c3ccccc3)c3ccccc23)n1	x	x	x	x	91*	x	72*	-15	Scp-1 Tm shift=-25
C=CCN(CC=C)c1cnn(-c2nc3ccccc3[nH]2)c(=O)c1Cl	0	-4	-1	-13	-4	-1	x	x
Cc1cc(C(=O)COC(=O)C(C)NC(N)=O)c(C)n1Cc1ccco1 (centres undefined)	2	2	-2	2	11	-1	x	x
Cc1ccc(CNC(=O)CCc2ccccc2)cc1	-1	-4	-1	3	-4	-3	x	x
O=C(CSc1ncnc2sc3c(c12)CCCCC3)NCc1ccco1	2	-2	3	1	3	4	x	x
O=C(Nc1cccc2ncccc12)c1ccccc1Cl	-1	9	1	-4	98*	-3	4	-2
